Measured values reported in ChEMBL document CHEMBL1149143, “Synthesis, antimalarial activity, and molecular modeling of new pyrrolo[1,2-a]quinoxalines, bispyrrolo[1,2-a]quinoxalines, bispyrido[3,2-e]pyrrolo[1,2-a]pyrazines, and bispyrrolo[1,2-a]thieno[3,2-e]pyrazines” (J Med Chem, 2004).
Values belong to the compound of their own block, whether it stands above or below them.

What was measured:
L6 [1] = assay: In vitro cytotoxicity against mammalian L6 cells was determined; assay type: functional, cell-based; details: Rattus norvegicus
Method in brief: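 L6 cells, 10⁴ per well, exposed to a range of inhibitor concentrations for up to 5 days. Proliferation read by XTT colorimetric assay; inhibition relative to DMSO-treated controls; IC50 reported.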

Plasmodium falciparum [2] = assay: In vitro antimalarial activity against Thai strain of Plasmodium falciparum; assay type: functional, organism-based
Method in brief: (§1)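 P. falciparum kept on human erythrocytes; CQ-sensitive Thai and CQ-resistant FcB1 and K1 strains. Drugs diluted serially in culture medium, added to asynchronous cultures (1% parasitemia, 1% hematocrit) for 24 h at 37 °C, then 0.5 μCi [³H]hypoxanthine per well for 24 h more. Uptake compared with drug-free controls; IC50 from concentration–response curve, mean ± SD of independent experiments. DMSO ≤0.1%.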

Plasmodium falciparum [3] = assay: In vitro antimalarial activity against Plasmodium falciparum FcB1; assay type: functional, organism-based; method in brief: as §1
Plasmodium falciparum [4] = assay: In vitro antimalarial activity against Plasmodium falciparum K1; assay type: functional, organism-based; method in brief: as §1
Plasmodium falciparum [5] = assay: Resistance index as ratio of IC50 for Plasmodium falciparum FcB1 and Thai strains; assay type: functional
Plasmodium falciparum [6] = assay: Resistance index as IC50 for Plasmodium falciparum K1 and Thai strains; assay type: functional
L6 [7] = assay: Selectivity IC50 index against Plasmodium falciparum K1 compared to L6 cells; assay type: functional
[8] = Lipophilicity at pH 5; assay type: physicochemical; details: buffer, read-out: Log D5.0
Method in brief: (§2)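 Octanol/buffer shake partition: phosphate buffer pH 7.4 or acetate buffer pH 5.0, phases mutually presaturated; compound at 50–250 μg/mL in buffer. Aqueous phase shaken with octanol 30 min, centrifuged 3000 rpm 10 min. Aqueous peak areas before and after partitioning by reversed-phase C8 HPLC (acetonitrile–acetate pH 4, 80:20; 60 °C; UV 254 nm).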

[9] = Lipophilicity at pH 7.4; assay type: physicochemical; details: buffer, read-out: Log D7.4; method in brief: as §2
[10] = Food vacuolar accumulation ratio was determined; assay type: functional
Method in brief: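 Calculated, not measured: VAR from the compound's pKa values, assuming vacuolar pH 5.0 and external pH 7.4.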

Structure (SMILES): CCN(CC)CCCC(C)Nc1nc2cc(OC)ccc2n2cccc12 (stereo not given)
IC50 (L6 [1]): > 20000 nM | IC50 (Plasmodium falciparum [2]): 830 nM | IC50 (Plasmodium falciparum [3]): 2470 nM | IC50 (Plasmodium falciparum [4]): 1780 nM | Ratio (Plasmodium falciparum [5]): 3 | Ratio (Plasmodium falciparum [6]): 2.1 | Ratio (L6 [7]): >11.2

Structure (SMILES): COc1ccc2c(c1)nc(NCCCNCCCNc1nc3cc(OC)ccc3n3cccc13)c1cccn12
logD [8]: 0.8 | logD [9]: 2.76 | IC50 (L6 [1]): 2980 nM | IC50 (Plasmodium falciparum [2]): 40 nM | IC50 (Plasmodium falciparum [3]): 190 nM | IC50 (Plasmodium falciparum [4]): 110 nM | Ratio [10]: 104000 | Ratio (Plasmodium falciparum [5]): 4.7 | Ratio (Plasmodium falciparum [6]): 2.7 | Ratio (L6 [7]): 26.6

Structure (SMILES): COc1ccc2nc(NCCCN(C)CCCNc3nc4ccc(OC)cc4n4cccc34)c3cccn3c2c1
logD [8]: 0.41 | logD [9]: 3.41 | IC50 (L6 [1]): 3790 nM | IC50 (Plasmodium falciparum [2]): 120 nM | IC50 (Plasmodium falciparum [3]): 320 nM | IC50 (Plasmodium falciparum [4]): 200 nM | Ratio [10]: 42100 | Ratio (Plasmodium falciparum [5]): 2.7 | Ratio (Plasmodium falciparum [6]): 1.7 | Ratio (L6 [7]): 19.2

Structure (SMILES): CCN(CC)CCCC(C)Nc1nc2ccc(Cl)cc2n2cccc12 (stereo not given)
IC50 (L6 [1]): 17300 nM | IC50 (Plasmodium falciparum [2]): 1940 nM | IC50 (Plasmodium falciparum [3]): 4790 nM | IC50 (Plasmodium falciparum [4]): 3060 nM | Ratio (Plasmodium falciparum [5]): 2.5 | Ratio (Plasmodium falciparum [6]): 1.6 | Ratio (L6 [7]): 5.6

Structure (SMILES): CN(CCCNc1nc2ccccc2n2cccc12)CCCNc1nc2ccccc2n2cccc12
logD [8]: 1.56 | logD [9]: 4.12 | IC50 (L6 [1]): 6200 nM | IC50 (Plasmodium falciparum [2]): 120 nM | IC50 (Plasmodium falciparum [3]): 480 nM | IC50 (Plasmodium falciparum [4]): 280 nM | Ratio [10]: 226000 | Ratio (Plasmodium falciparum [5]): 4 | Ratio (Plasmodium falciparum [6]): 2.3 | Ratio (L6 [7]): 22.1

IC50 (Plasmodium falciparum [3]): 930 nM
Structure (SMILES): c1cc2c(NCCCN3CCN(CCCNc4nc5ccsc5n5cccc45)CC3)nc3ccsc3n2c1

Structure (SMILES): COc1ccc2c(c1)nc(NCCCN(C)CCCNc1nc3cc(OC)ccc3n3cccc13)c1cccn12
logD [8]: 0.93 | logD [9]: 3.55 | IC50 (L6 [1]): 5740 nM | IC50 (Plasmodium falciparum [2]): 50 nM | IC50 (Plasmodium falciparum [3]): 110 nM | IC50 (Plasmodium falciparum [4]): 50 nM | Ratio [10]: 105000 | Ratio (Plasmodium falciparum [5]): 2.2 | Ratio (Plasmodium falciparum [6]): 1 | Ratio (L6 [7]): 106.3

Structure (SMILES): COc1ccc2c(c1)nc(NCCCN1CCN(CCCNc3nc4cc(OC)ccc4n4c(Cl)ccc34)CC1)c1ccc(Cl)n12
logD [8]: 4.17 | logD [9]: 5.74 | IC50 (L6 [1]): 3070 nM | IC50 (Plasmodium falciparum [2]): 250 nM | IC50 (Plasmodium falciparum [3]): 720 nM | IC50 (Plasmodium falciparum [4]): 330 nM | Ratio [10]: 900 | Ratio (Plasmodium falciparum [5]): 2.9 | Ratio (Plasmodium falciparum [6]): 1.32 | Ratio (L6 [7]): 9.3

Structure (SMILES): COc1ccc2c(c1)nc(NCCCN1CCN(CCCNc3nc4cc(OC)ccc4n4cccc34)CC1)c1cccn12
logD [8]: 2.15 | logD [9]: 3.72 | IC50 (L6 [1]): 1320 nM | IC50 (Plasmodium falciparum [2]): 30 nM | IC50 (Plasmodium falciparum [3]): 130 nM | IC50 (Plasmodium falciparum [4]): 80 nM | Ratio [10]: 187000 | Ratio (Plasmodium falciparum [5]): 4.3 | Ratio (Plasmodium falciparum [6]): 2.7 | Ratio (L6 [7]): 17.4

Structure (SMILES): COc1ccc2nc(NCCCNCCCNc3nc4ccc(OC)cc4n4cccc34)c3cccn3c2c1
logD [8]: 0.93 | logD [9]: 2.58 | IC50 (L6 [1]): 3620 nM | IC50 (Plasmodium falciparum [2]): 140 nM | IC50 (Plasmodium falciparum [3]): 300 nM | IC50 (Plasmodium falciparum [4]): 330 nM | Ratio [10]: 41700 | Ratio (Plasmodium falciparum [5]): 2.1 | Ratio (Plasmodium falciparum [6]): 2.4 | Ratio (L6 [7]): 11

Structure (SMILES): Clc1ccc2nc(NCCCNCCCNc3nc4ccc(Cl)cc4n4cccc34)c3cccn3c2c1
logD [8]: 3.16 | logD [9]: 5.06 | IC50 (L6 [1]): 4810 nM | IC50 (Plasmodium falciparum [2]): 470 nM | IC50 (Plasmodium falciparum [3]): 1140 nM | IC50 (Plasmodium falciparum [4]): 790 nM | Ratio [10]: 1600 | Ratio (Plasmodium falciparum [5]): 2.4 | Ratio (Plasmodium falciparum [6]): 1.7 | Ratio (L6 [7]): 6.1

Structure (SMILES): COc1ccc2nc(NCCCN3CCN(CCCNc4nc5ccc(OC)cc5n5cccc45)CC3)c3cccn3c2c1
logD [8]: 1.88 | logD [9]: 4.67 | IC50 (L6 [1]): 4060 nM | IC50 (Plasmodium falciparum [2]): 40 nM | IC50 (Plasmodium falciparum [3]): 130 nM | IC50 (Plasmodium falciparum [4]): 80 nM | Ratio [10]: 72500 | Ratio (Plasmodium falciparum [5]): 3.2 | Ratio (Plasmodium falciparum [6]): 2 | Ratio (L6 [7]): 52.7

logD [8]: 2.22 | logD [9]: 5.05 | IC50 (Plasmodium falciparum [3]): 1090 nM
Structure (SMILES): c1cnc2c(c1)nc(NCCCN1CCN(CCCNc3nc4cccnc4n4cccc34)CC1)c1cccn12
Ratio [10]: 100

Structure (SMILES): c1ccc2c(c1)nc(NCCCN1CCN(CCCNc3nc4ccccc4n4cccc34)CC1)c1cccn12
logD [8]: 1.31 | logD [9]: 2.52 | IC50 (L6 [1]): 5040 nM | IC50 (Plasmodium falciparum [2]): 80 nM | IC50 (Plasmodium falciparum [3]): 290 nM | IC50 (Plasmodium falciparum [4]): 370 nM | Ratio [10]: 409000 | Ratio (Plasmodium falciparum [5]): 3.6 | Ratio (Plasmodium falciparum [6]): 4.6 | Ratio (L6 [7]): 13.6

Structure (SMILES): CCN(CC)CCCC(C)Nc1nc2ccccc2n2cccc12 (stereo not given)
IC50 (L6 [1]): > 20000 nM | IC50 (Plasmodium falciparum [2]): 2950 nM | IC50 (Plasmodium falciparum [3]): 4970 nM | IC50 (Plasmodium falciparum [4]): 4340 nM | Ratio (Plasmodium falciparum [5]): 1.7 | Ratio (Plasmodium falciparum [6]): 1.5 | Ratio (L6 [7]): >4.6

Structure (SMILES): CN(CCCNc1nc2ccc(Cl)cc2n2cccc12)CCCNc1nc2ccc(Cl)cc2n2cccc12
logD [8]: 3.5 | logD [9]: 4.44 | IC50 (L6 [1]): 4950 nM | IC50 (Plasmodium falciparum [2]): 400 nM | IC50 (Plasmodium falciparum [3]): 1010 nM | IC50 (Plasmodium falciparum [4]): 700 nM | Ratio [10]: 1800 | Ratio (Plasmodium falciparum [5]): 2.5 | Ratio (Plasmodium falciparum [6]): 1.8 | Ratio (L6 [7]): 7.1

Structure (SMILES): Clc1ccc2nc(NCCCN3CCN(CCCNc4nc5ccc(Cl)cc5n5cccc45)CC3)c3cccn3c2c1
logD [8]: 3.43 | logD [9]: 4.92 | IC50 (L6 [1]): 4010 nM | IC50 (Plasmodium falciparum [2]): 280 nM | IC50 (Plasmodium falciparum [3]): 640 nM | IC50 (Plasmodium falciparum [4]): 480 nM | Ratio [10]: 2100 | Ratio (Plasmodium falciparum [5]): 2.3 | Ratio (Plasmodium falciparum [6]): 1.7 | Ratio (L6 [7]): 8.2

logD [8]: 3.97 | logD [9]: 4.73 | IC50 (Plasmodium falciparum [3]): 600 nM
Structure (SMILES): COc1ccc2nc(NCCCN3CCN(CCCNc4nc5ccc(OC)nc5n5cccc45)CC3)c3cccn3c2n1
Ratio [10]: 33000
